“Also recorded” adds a separate entry of the source.
Legend:
[1] = system: senseless; test: Effect of overexpression on high target gene senseless in wing discs; format: in vivo, Drosophila; conditions: driven with ptc-Gal4 in wing discs
Summary of the method: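 Wing discs from crosses at 25°C, with V5-tagged human glypican UAS-attB transgenes driven by ptc-Gal4 (senseless) or en-Gal4 (Distal-less). Discs immunostained with Alexa-conjugated secondaries, DAPI-mounted and imaged by confocal microscopy. Distal-less signal quantified in boxed regions and plotted separately for anterior and posterior compartments. Three independent repeats.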

[2] = system: GFP-Wingless; test: In vivo trapping of GFP-Wingless at the surface of wing imaginal disc cells; parameters: species or system Drosophila; conditions: overexpressed with ptc-Gal4 in wing imaginal discs
Summary of the method: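 GFP-Wingless knock-in wing discs with V5-tagged human GPC4, GPC6, GPC3 or GPC5 driven by ptc-Gal4, crossed at 25°C. Surface capture of GFP-Wingless imaged by confocal microscopy after immunostaining with Alexa-conjugated secondaries and DAPI mounting. Three independent repeats.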

[3] = Lipid binding of furin-site mutant vs wild-type Dlp^core; conditions: furin sites destroyed: K398Q, K399A, R402Q, R438Q, R441A
[4] = system: GFP-Wingless; conditions: culture medium, literature; ref [6],[22]; cited from earlier work
[5] = system: GFP-Wingless[S239A]; test: In vivo trapping of GFP-Wingless[S239A] at the surface of imaginal disc cells; parameters: species or system Drosophila; conditions: glypican overexpressed with ptc-Gal4 in imaginal discs
[6] = system: Distal-less; conditions: overexpressed; ref [13],[14]; cited from earlier work
[7] = system: senseless; conditions: overexpressed; ref [13],[14]; cited from earlier work
[8] = system: GFP-Wingless; test: Solubilisation of GFP-Wingless in serum-free S2 cell medium; format: cell-based, Drosophila; conditions: conditioned medium from S2 cells expressing Dlp^ΔGPI-V5 added to S2 cells expressing GFP-Wingless, 12hrs, concentrated 20-fold, Western blot
[9] = system: Wingless; conditions: ref [13],[14]; cited from earlier work
[10] = system: GFP-Wingless; test: Colocalisation with morphotrap-enriched GFP-Wingless in wing discs; format: in vivo, Drosophila; conditions: n=4 (Dlp^ΔGPI-V5), n=13 (ApoL), n=10 (Hrs)
Summary of the method: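 For ApoL and Hrs, morphotrap is driven by dpp-Gal4 and the endogenous proteins are immunostained. For Dlp ΔGPI-V5, morphotrap is driven by dpp-LexA and Dlp by wg-Gal4, limited to 24 h with Gal80ts (18°C rearing, 29°C shift). Confocal imaging; colocalisation scored where domains intersect; SD; three repeats.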

B1: GPC4: human glypican of Dlp family; secreted ΔGPI form (amino acids 1-487) in solubilisation assays (protein)
chain: ALLAAELKSKSCSEVRRLYVSKGFNKNDAPLHEINGDHLKICPQGSTCCSQEMEEKYSLQSKDDFKSVVSEQCNHLQAVFASRYKKFDEFFKELLENAEKSLNDMFVKTYGHLYMQNSELFKDLFVELKRYYVVGNVNLEEMLNDFWARLLERMFRLVNSQYHFTDEYLECVSKYTEQLKPFGDVPRKLKLQVTRAFVAARTFAQGLAVAGDVVSKVSVVNPTAQCTHALLKMIYCSHCRGLVTVKPCYNYCSNIMRGCLANQGDLDFEWNNFIDAMLMVAERLEGPFNIESVMDPIDVKISDAIMNMQDNSVQVSQKVFQGCGPPKPLPAGRISRSISESAFSARFRPHHPEERPTTAAGTSLDRLVTDVKEKLKQAKKFWSSLPSNVCNDERMAAGNGNEDDCWNGKGKSRYLFAVTGNGLANQGNNPEVQVDTSKPDILILRQIMALRVMTSKMKNAYNGNDVDFFDISDESSGEGSGSGCEYQQCPSEFDYNATDHAGKSANEKADS
modifications: left off: V5, internal (immediately after the signal peptide), state not stated
- effect on high target gene senseless [1]: inhibit the high target gene senseless
- trapping of GFP-Wingless at the cell surface ([2]; listed as hGPC4): trapped Wingless

B2: furin mutant form: Dlp^core form where both furin sites were destroyed (protein)
chain: DQFSPNCSAVTHIFQARGIDAIEIPQKPSNERVLRYCESPSVGTCCTYNMETRMAMQSRQQLEGHTKDQISRMSGILGSKATKFKDIFTALLKESRTQFNSMFIRTYGVIYERNSYVFSDLFKELETYFANGRVDLLEVMDKFFNTLYQKMFTVLNTQYTFDENYMRCVSEHMKELKPFGDVPDKLSVQIKRSFVATRTYGQALTTASEVAKKVLNVRLNADCTGALTKMQHCGACKGYTEKPCTNYCVNVIKGCLHYQHEFDSEWENFAMAMDKVAERLLGSFNIVMVVEPLNIKISEAIMNFQDSGQDITNRVFQGCGRPKLQAMKQSISPKLQGVQILNARSPVEADTLDIDETLDEAIVLQERAAAEPGSQETSAQQSQEQGVGKSGNGGGGGGGNNRRQQQRRKQQQQRRKQQNNRDDNDDDDNESGGGREPILDRIVRDIRQRVKDYKKFWSNLPHSVCSNEDIASSSDVDGMCWNGHTIDRYMHSITTEHGSNPEFTGNPASTKQTAQMASQLSHLKNAIVHLRNAYNGQDVEWSEQ
modifications: left off: Twin-Strep, C-terminal, cleaved
- lipid binding behaviour vs wild-type form [3]: No difference in lipid binding behaviour

B3: Afamin: lipid-binding protein (protein, UniProt P43652 22-599, looked up)
Afamin: LPTQPRDIENFNSTQKFIEDNIEYITIIAFAQYVQEATFEEMEKLVKDMVEYKDRCMADKTLPECSKLPNNVLQEKICAMEGLPQKHNFSHCCSKVDAQRRLCFFYNKKSDVGFLPPFPTLDPEEKCQAYESNRESLLNHFLYEVARRNPFVFAPTLLTVAVHFEEVAKSCCEEQNKVNCLQTRAIPVTQYLKAFSSYQKHVCGALLKFGTKVVHFIYIAILSQKFPKIEFKELISLVEDVSSNYDGCCEGDVVQCIRDTSKVMNHICSKQDSISSKIKECCEKKIPERGQCIINSNKDDRPKDLSLREGKFTDSENVCQERDADPDTFFAKFTFEYSRRHPDLSIPELLRIVQIYKDLLRNCCNTENPPGCYRYAEDKFNETTEKSLKMVQQECKHFQNLGKDGLKYHYLIRLTKIAPQLSTEELVSLGEKMVTAFTTCCTLSEEFACVDNLADLVFGELCGVNENRTINPAVDHCCKTNFAFRRPCFESLKADKTYVPPPFSQDLFTFHADMCQSQNEELQRKTDRFLVNLVKLKHELTDEELQSLFTNFANVVDKCCKAESPEVCFNEESPKIGN
- release of soluble Wnt on addition of lipid-binding protein [4]: enables the release of soluble Wnt

B4: GPC6: human glypican of Dlp family; secreted ΔGPI form (amino acids 1-529) in solubilisation assays (protein)
chain: DVKARSCGEVRQAYGAKGFSLADIPYQEIAGEHLRICPQEYTCCTTEMEDKLSQQSKLEFENLVEETSHFVRTTFVSRHKKFDEFFRELLENAEKSLNDMFVRTYGMLYMQNSEVFQDLFTELKRYYTGGNVNLEEMLNDFWARLLERMFQLINPQYHFSEDYLECVSKYTDQLKPFGDVPRKLKIQVTRAFIAARTFVQGLTVGREVANRVSKVSPTPGCIRALMKMLYCPYCRGLPTVRPCNNYCLNVMKGCLANQADLDTEWNLFIDAMLLVAERLEGPFNIESVMDPIDVKISEAIMNMQENSMQVSAKVFQGCGQPKPAPALRSARSAPENFNTRFRPYNPEERPTTAAGTSLDRLVTDIKEKLKLSKKVWSALPYTICKDESVTAGTSNEEECWNGHSKARYLPEIMNDGLTNQINNPEVDVDITRPDTFIRQQIMALRVMTNKLKNAYNGNDVNFQDTSDESSGSGSGSGCMDDVCPTEFEFVTTEAPAVDPDRREVDS
modifications: left off: V5, internal (immediately after the signal peptide), state not stated
- effect on high target gene senseless [1]: inhibit the high target gene senseless
- trapping of GFP-Wingless at the cell surface ([2]; listed as hGPC6): trapped Wingless

B5: Dlp: Drosophila glypican Dally-like protein (protein)
chain: PQVAALAAPNPAGGVAGSSIIDQFSPNCSAVTHIFQARGIDAIEIPQKPSNERVLRYCESPSVGTCCTYNMETRMAMQSRQQLEGHTKDQISRMSGILGSKATKFKDIFTALLKESRTQFNSMFIRTYGVIYERNSYVFSDLFKELETYFANGRVDLLEVMDKFFNTLYQKMFTVLNTQYTFDENYMRCVSEHMKELKPFGDVPDKLSVQIKRSFVATRTYGQALTTASEVAKKVLNVRLNADCTGALTKMQHCGACKGYTEKPCTNYCVNVIKGCLHYQHEFDSEWENFAMAMDKVAERLLGSFNIVMVVEPLNIKISEAIMNFQDSGQDITNRVFQGCGRPKLKKMKRSISPKLQGVQILNARSPVEADTLDIDETLDEAIVLRERRAAEPGSQETSAQQSQEQGVGKSGNGGGGGGGNNRRQQQRRKQQQQRRKQQNNRDDNDDDDNESGGGREPILDRIVRDIRQRVKDYKKFWSNLPHSVCSNEDIASSSDVDGMCWNGHTIDRYMHSITTEHGSNPEFTGNPASTKQTAQMASQLSHLKNAIVHLRNAYNGQDVEWSEQEELPYAGSGAGSGSGSEDDEDDDEGSGLGPFEPSHKPDVERPSVDADNDDDEDAGGRGHMPTHTSRPTSGVDDKNPLIHTTHFDQDHNDLDEDHRQLDEDEDTDAG
modifications: left off: HA, end not stated, kept
- trapping of GFP-Wingless[S239A] (unlipidated) [5]: did not detectably trap; also recorded: not GFP-Wingless[S239A]
- biphasic activity in wing imaginal discs: distal-less [6]: extending the range of the low target gene distal-less
- trapping of GFP-Wingless at the cell surface [2]: duly trapped endogenous-level GFP-Wingless; also recorded: captures GFP-Wingless
- biphasic activity in wing imaginal discs: senseless [7]: inhibiting the high target gene senseless

B6: Dlp^ΔGPI: secreted form of Dlp lacking its membrane anchor, amino acids 53-723 (protein)
chain: B5 chain
modifications: left off: V5, C-terminal, kept
- solubilisation of GFP-Wingless, added conditioned medium [8]: A similar effect was seen
- solubilisation of GFP-Wingless, added conditioned medium ([8]; listed as Dlp^ΔGPI-V5): stabilises GFP-Wingless in solution
- binding to Wingless [9]: known to bind Wingless
- colocalisation with morphotrap-enriched GFP-Wingless [10]: colocalizes

Source: article PMC7610841 (Nature, 2020)
